# EBV gp42 inh – EBV gp42 inhibition. Fluorescence polarization binding assay, mP read-out. Q1HVG2. 0.42% of 220,000 active. AID 1085. inhibition, % (tested at 21.74 µM); in the data active = inhibition above about 50%
# Target sequence (Q1HVG2 whole entry, looked up): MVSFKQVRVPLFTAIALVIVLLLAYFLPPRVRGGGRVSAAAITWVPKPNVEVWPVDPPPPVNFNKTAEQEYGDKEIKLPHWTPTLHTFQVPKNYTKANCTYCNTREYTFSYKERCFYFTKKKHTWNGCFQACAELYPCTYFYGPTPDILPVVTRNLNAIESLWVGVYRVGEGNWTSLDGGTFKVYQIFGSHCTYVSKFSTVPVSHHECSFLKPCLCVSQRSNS
# WT yeast gro inh – growth inhibition of WT yeast, mitochondrial fusion screen. mitochondrial fusion phenotypic screen, WT strain. inhibition, % at 10 µM. 2.1% of 190,000 active. AID 1362; in the data active = inhibition above about 58%; tested in S. cerevisiae
# TbMetRS inhib – Trypanosoma brucei MetRS inhibition | 0.4% of 360,000 active | purified T. brucei MetRS, ATP depletion, Kinase-Glo luminescence | AID 624268 | inhibition, % at 11.9 µM;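 active = inhibition above a per-plate cutoff of the control wells' mean inhibition plus 3 SD, cut at about 5.5% in these data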;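 note: 0% = DMSO wells median and 100% = median of wells with control inhibitor compound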
#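 Material – parasite MetRS enzyme · Medium – HEPES-MgCl2-KCl buffer plus DTT, spermine, BSA, pyrophosphatase · Reagent – ATP, methionine and E. coli bulk tRNA substrates · Times – 15 min enzyme-compound preincubation, 2 h reaction, 10 min detection, 25 °C · Measured by – luminescence of leftover ATP · Evaluation – percent inhibition relative to median high and low control wells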
# GRIN3A LBD mod – modulators (binders) of human NR3A ligand-binding domain. NR3A LBD differential scanning fluorimetry, Tm shift; 0% = protein alone, 100% = glycine-bound protein. Tm shift relative to glycine control, % at 25 µM. 2.5% of 340,000 active;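 active = melting temperature shift of at least 10% of the positive control shift, at one fixed dose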
# CHOP inh – inhibitors of CHOP induction in ER stress response; CHO-K1 CHOP-promoter luciferase, tunicamycin-induced, 15-18 h; inhibition, % at 10 µM; 3.8% of 220,000 active; AID 2732;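 active = compounds that reduced the stress-induced luciferase reporter signal by more than about 70% of percent inhibition, limit read from the data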;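 note: 0% = tunicamycin plus vehicle and 100% = wells without tunicamycin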
# MPTP inh – blocks calcium-induced mitochondrial swelling; 1.4% of 360,000 active; inhibition, % at 10 µM; isolated mouse mitochondria, Ca2+ swelling absorbance, 30 min;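 active = inhibition of 50% or more, scaled per plate between neutral and stimulator controls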;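 note: 0% = DMSO wells given calcium and 100% = 1 mM EGTA wells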
# * marks the source's active call; other numbers are inactive results; . = no result shown. Only some compounds are listed: those with a hit (about 6.4% of all), similar ones and a draw of the others.
SMILES,EBV gp42 inh,WT yeast gro inh,TbMetRS inhib,GRIN3A LBD mod,CHOP inh,MPTP inh
O=C(Nc1ccc(NC(=O)c2ccco2)cc1)c1ccc2c(c1)OCO2,-9,-4,-1,12*,34,-4
Cc1cccc(OCC(=O)N/N=C/CC(C)c2ccccc2)c1C (stereo not drawn),21,7,-1,-6,77*,-2
O=S(=O)(/C=C/C=C/S(=O)(=O)c1ccccc1)c1ccccc1,.,.,-1,13*,.,-2
CCN(CC)S(=O)(=O)c1ccc(NC(=O)COC(=O)c2cc(S(=O)(=O)Nc3ccc(OC)cc3)ccc2O)cc1,-14,-8,-1,21*,16,17
COc1ccc(/C=N\NS(=O)(=O)c2ccc(Cl)cc2)cc1COc1ccccc1[N+](=O)[O-],5,-2,0,24*,50,-1
CCC1(CC(C)C)SC(N)=NC1=O (stereo not drawn),.,.,0,0,.,-1
Cc1cc2c3c(c1)C1(SCC(=O)N1c1ccc(F)cc1)C(=O)N3C(C)(C)CC2C (stereo not drawn),-3,63*,-1,-1,7,-1
CC1(C)CC(=O)N(CC(=O)N2CCN(c3ncccn3)CC2)c2ccccc2S1(=O)=O,-16,4,-2,0,-27,-2
Cc1ccc(S(=O)(=O)NC(Cc2ccccc2)C(=O)NN)cc1 (stereo not drawn),.,.,-1,-1,.,0
CCOC(=O)CCn1nc(-c2ccc(Cl)cc2)cc1N,-9,0,-1,10*,19,-1
CCc1ccc(OCCOCC(O)CNC(C)(C)C)cc1 (stereo not drawn),4,-10,0,-4,5,1
COc1cc(NC(=O)CCC(=O)Nc2ccc3nc(N4CCOCC4)cc(C)c3c2)cc(OC)c1OC,.,.,-1,1,.,0
Cc1ccc(Nc2nc(C3CC3)cs2)cc1,2,22,.,.,47,.
Cc1ccc(C(=O)OCC(=O)NCc2ccc(Cl)cc2)s1,.,.,0,.,.,0
CC(C)OC(=O)NCCOC(=O)Nc1ccc(Cl)cc1,-13,7,0,25*,-2,5
COc1cc2c(=O)n(Cc3ccccc3)c(=O)n(CC(=O)NCc3ccco3)c2cc1OC,-8,5,-2,-1,71*,-1
Cc1c(C)[n+](=O)c(-c2ccc(F)cc2)c(C)n1[O-],-15,2,-1,0,-10,0
CC(C)c1ccc(C(C)NC(=S)NC2CCCCC2)cc1 (stereo not drawn),.,.,0,-1,.,28
Cc1cc2nc(-c3ccc(SCC(=O)NC(C)C)nc3)[nH]c2cc1C,-2,15,.,.,0,.
Cc1nc(-c2ccc(C(=O)Nc3cccc(F)c3)cc2)cs1,.,.,-1,0,.,3
COc1cc(/C=C/c2ccc3cccc(OC)c3n2)c(OC(C)=O)c([N+](=O)[O-])c1,-13,23,0,9,38,9
CCN(CC(=O)Nc1ccc(NC(C)=O)cc1)C(=O)/C=C/c1cn(-c2ccccc2)nc1-c1ccc(C)cc1,.,.,-1,10*,.,0
CSc1nc(-c2ccco2)nn1S(C)(=O)=O,-10,-26,0,10,2,2
O=C(O)c1ccc(S(=O)(=O)c2ccc3c(c2)C(=O)N(NC(=O)c2ccncc2)C3=O)cc1,-3,.,-1,0,-1,1
O=C(Oc1cc2oc(=O)c3c(c2cc1Cl)CCCC3)c1ccco1,2,10,0,-1,57,2
SMILES,EBV gp42 inh,WT yeast gro inh,TbMetRS inhib,GRIN3A LBD mod,CHOP inh,MPTP inh
O=C1CC(CCC(=O)NC2CC2)c2ccccc2N1 (stereo not drawn),-16,12,0,1,-9,1
CCCc1nc2sc3c(c2c(=O)n1NC(=O)c1ccco1)CC(C)(C)OC3,-17,-12,0,-1,-25,0
CCC1CO/C(=C(\C(Cl)=C(Cl)Cl)[N+](=O)[O-])N1 (stereo not drawn),-9,-4,-1,0,79*,-1
CC[C@@H](C)[C@H](NC(=O)C1CCN(C(=O)[C@@H](NS(=O)(=O)c2ccc(C)cc2)C(C)C)CC1)C(=O)O,-18,8,-1,0,-5,13
Cc1nn2c(N3CCN(c4ccccn4)CC3)cc(C(C)C)nc2c1-c1ccccc1,-9,97*,0,5,22,4
COc1ccc(CCNC(=S)Nc2cccc3ccccc23)cc1,0,68*,0,2,-16,0
Nn1c(Nc2ccc(Cl)cc2)nncc1=O,-5,0,1,0,26,1
CCN1CCN(C(=O)C2CC(=O)N(c3ccc(Cl)cc3)C2)CC1 (stereo not drawn),.,.,0,-2,.,0
COc1ccccc1CNCCS(=O)(=O)NCc1ccccc1OC,.,.,-1,2,.,-1
CCCCN(CCCC)Cc1ccc(N)cc1,-20,1,0,0,-4,1
Cc1cc(SCC(=O)N/N=C/c2ccc(O)c(O)c2)nc2ccccc12,.,.,0,6,.,1
CCOC(=O)Cc1c(Sc2ccccc2)c2cc(C)ccc2n1C,-6,68*,0,0,29,5
Cc1cc(NS(=O)(=O)c2ccc(NC(=O)Nc3cccc(Cl)c3)cc2)no1,-6,-16,4,21*,-53,11
O=C(CNCc1ccccc1Cl)Nc1ccccc1N1CCCCC1,4,80*,-1,-1,45,0
CCOC(=O)CSc1n[nH]c(NS(=O)(=O)c2ccccc2C(F)(F)F)n1,-8,2,-1,-1,9,-2
O=C(Nc1ccc(Cl)cc1)N1CCC(c2nc(-c3ccccc3Cl)no2)CC1,-14,64*,0,2,48,24
Cc1ccc(C)c(NC(=O)Cn2cnc3c(oc4ccccc43)c2=O)c1,-13,-11,-1,-2,72*,1
COc1ccc(-c2cc(O)cc(O)c2)cc1,-15,-2,-1,11*,9,-1
CCCNC(=S)Nc1ccc2nc(-c3ccccn3)c(-c3ccccn3)nc2c1,-15,72*,0,0,14,3
CCC(C)(C)c1ccc(OCCCC[n+]2ccccc2)c(C(C)(C)CC)c1,-8,93*,-1,-5,-3,6
Nc1nc(CN2CCN(c3cccc(Cl)c3)CC2)nc(N2CCCc3ccccc32)n1,8,45,0,-4,88*,3
CN(C)c1cccc(F)c1C(=O)NC(=O)Nc1ccc(Cl)cc1,.,.,0,11*,.,1
Cc1c(C(=O)N(Cc2ccccc2)Cc2cccs2)cnn1-c1ccc(Cl)cc1,3,.,-1,1,-3,3
N#CC12CCCCC1CC1CCCCC1(C#N)N2CCO (stereo not drawn),-15,2,-1,-4,25,-2

# Assay outcomes from PubChem.
